Blank lines part the entries; values can stand above or below the molecule they belong to.
What was measured:
[1] = molecular target: GST-MIM-S1 (murine) (UniProt Q8R1S4); assay: pull-down
[2] = molecular target: T1, MIM-Myc (murine, UniProt Q8R1S4 1-759); assay: pull-down
T1 sequence (looked up): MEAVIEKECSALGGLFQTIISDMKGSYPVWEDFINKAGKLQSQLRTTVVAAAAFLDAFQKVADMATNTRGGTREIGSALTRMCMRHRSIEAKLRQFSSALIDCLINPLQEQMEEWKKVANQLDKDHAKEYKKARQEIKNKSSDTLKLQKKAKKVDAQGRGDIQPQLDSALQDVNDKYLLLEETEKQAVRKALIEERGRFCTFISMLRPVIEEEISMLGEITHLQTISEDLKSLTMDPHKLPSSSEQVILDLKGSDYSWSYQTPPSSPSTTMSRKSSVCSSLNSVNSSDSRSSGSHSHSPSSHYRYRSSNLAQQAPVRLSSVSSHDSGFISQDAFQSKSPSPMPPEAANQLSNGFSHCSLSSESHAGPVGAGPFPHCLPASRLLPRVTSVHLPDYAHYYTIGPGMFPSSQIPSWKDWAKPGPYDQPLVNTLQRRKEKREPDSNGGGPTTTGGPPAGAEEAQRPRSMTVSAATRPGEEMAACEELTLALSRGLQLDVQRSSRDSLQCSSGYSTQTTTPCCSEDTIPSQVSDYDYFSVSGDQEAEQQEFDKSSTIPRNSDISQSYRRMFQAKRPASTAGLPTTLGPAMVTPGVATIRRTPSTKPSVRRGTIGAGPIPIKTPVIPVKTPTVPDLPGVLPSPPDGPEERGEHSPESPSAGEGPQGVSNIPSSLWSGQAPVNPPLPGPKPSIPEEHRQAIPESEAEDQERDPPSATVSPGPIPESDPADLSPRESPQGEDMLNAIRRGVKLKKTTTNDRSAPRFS

[3] = molecular target: T2, MIM-GFP (murine, UniProt Q8R1S4 1-759); assay: co-IP
T2 sequence (looked up): T1 sequence (looked up)

[4] = tested on: MIM-I-BAR-Myc; assay: Pull-down of cell lysates with GST-MIM-S1/-S2, unbound MIM by Western blot; assay type: binding, murine; conditions: GST-tagged recombinant peptide, Western blot anti-Myc, in words
In short: (§1)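 GST-tagged test peptide made in DH5α (0.5 mM IPTG added at OD600 0.3–0.4, then 90 min). It was captured on glutathione Sepharose 4B (2 h, 4°C) and washed in PBS. 293T cells were transfected with the Myc-tagged MIM construct and lysed 48 h later. Lysates were precipitated with the bead-bound peptide at varying concentrations. Supernatant (unbound MIM) and washed pellets were analysed by SDS-PAGE/anti-Myc Western blot with chemiluminescence.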

[5] = tested on: MIM-Myc; assay: as above; assay type: binding, murine; conditions: GST-tagged recombinant peptide, Western blot anti-Myc, in words
In short: as §1

[6] = molecular target: T1, MIM-Myc; assay: co-IP

Kd [1]: 65 nM
Molecule: MIM-I-BAR-Myc (domain or fragment)

Kd [2]: 110 nM
IC50 [3]: 213 nM
B1: GST-MIM-S1 (domain or fragment, murine, UniProt Q8R1S4 18-89, looked up)
chain: TIISDMKGSYPVWEDFINKAGKLQSQLRTTVVAAAAFLDAFQKVADMATNTRGGTREIGSALTRMCMRHRSI

B2: GST-MIM-S1: recombinant GST-tagged form of peptide MIM-S1 (protein)
chain: B1 chain
modifications: left off: GST, end not stated, kept
pull-down of MIM-I-BAR-Myc from 293T lysates [4]: able to precipitate effectively
pull-down of MIM-Myc from 293T lysates [5]: able to precipitate effectively

IC50 [6]: 140 nM
Molecule: AFQKVADMATNTRGGTREIGSALTRMCMRHRSI [MIM-S3]

— PMC3624906 (The Biochemical journal, 2012)
